TRPC6 inhibitor: mouse TRPC6 channel inhibitors, primary screen, cell-based, HEK293, membrane potential dye; AID 2553, 2010; ACh-evoked depolarization; stronger effect = lower value; hit rate 1.1% among 310,000; B-score at 10 µM;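 active = B-score under library mean minus 3 SD, initial fluorescence not abnormally high, positive integrated signal ratio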;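 note: B-score derived from integrated fluorescence ratio over the kinetic read; more negative B-score means stronger inhibition of depolarization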
Target sequence (Q61143 whole entry, looked up): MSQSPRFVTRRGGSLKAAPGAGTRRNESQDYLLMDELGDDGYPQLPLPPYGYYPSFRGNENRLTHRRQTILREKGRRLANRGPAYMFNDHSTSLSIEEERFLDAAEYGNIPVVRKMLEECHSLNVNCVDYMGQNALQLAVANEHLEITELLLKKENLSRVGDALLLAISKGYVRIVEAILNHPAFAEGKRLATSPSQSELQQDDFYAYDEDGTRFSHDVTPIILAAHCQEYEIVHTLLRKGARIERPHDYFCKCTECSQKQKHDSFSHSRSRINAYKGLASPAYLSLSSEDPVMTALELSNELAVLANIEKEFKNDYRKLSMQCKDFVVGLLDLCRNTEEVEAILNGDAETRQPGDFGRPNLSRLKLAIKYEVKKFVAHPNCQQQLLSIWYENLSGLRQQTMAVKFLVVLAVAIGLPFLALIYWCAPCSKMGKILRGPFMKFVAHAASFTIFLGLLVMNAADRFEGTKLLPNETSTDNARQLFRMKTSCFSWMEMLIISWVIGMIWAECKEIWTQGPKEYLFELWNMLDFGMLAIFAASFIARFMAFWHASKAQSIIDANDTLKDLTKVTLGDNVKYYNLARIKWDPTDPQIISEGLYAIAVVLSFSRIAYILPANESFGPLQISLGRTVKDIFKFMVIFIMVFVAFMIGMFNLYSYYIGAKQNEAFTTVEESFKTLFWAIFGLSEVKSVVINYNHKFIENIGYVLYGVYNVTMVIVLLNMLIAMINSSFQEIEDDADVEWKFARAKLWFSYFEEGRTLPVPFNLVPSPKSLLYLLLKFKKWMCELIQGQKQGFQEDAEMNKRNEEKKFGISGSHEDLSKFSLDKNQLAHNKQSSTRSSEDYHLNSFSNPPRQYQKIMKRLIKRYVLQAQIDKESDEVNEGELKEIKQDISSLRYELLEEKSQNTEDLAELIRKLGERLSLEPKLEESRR
TRPC4 block: inhibitors of mouse TRPC4 channel, primary screen, Fluo4 calcium, HEK293 TRPC4beta/mu-opioid cells. Short transient receptor potential channel 4 (Mus musculus), Q9QUQ5. DAMGO-evoked Fluo4 calcium flux; stronger effect = lower value. B-score at 10 µM. hit rate 0.39% among 300,000. AID 2247, 2010;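 active = B-score over 3 SD under the library average, no early fluorescence shift, positive overall ratio signal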
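System: stable TRPC4beta/mu-opioid receptor HEK293 cells; Dosing: single-point compound dosing; Measured by: Fluo4 Ca2+ flux fluorescence; Read-out basis: per-well B score of integrated baseline-normalized Fluo4 ratio.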
TRPC4 agonist: activators of mouse TRPC4 channel, primary screen, Fluo4 calcium, HEK293 TRPC4beta/mu-opioid cells; hit rate 0.49% among 310,000; Fluo4 calcium fluorescence; stronger effect = higher value; B-score at 10 µM; Short transient receptor potential channel 4 (Mus musculus), Q9QUQ5; AID 2237, 2010;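 active = B-score above 5 SD of library B-scores, and initial fluorescence ratio not above library mean plus 5 SD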;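 note: positive B-score marks a calcium rise read as TRPC4 activation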
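Material: HEK293 stable line with TRPC4beta plus mu-opioid receptor; technique: Fluo4 calcium-sensitive dye fluorescence, kinetic, 1 Hz baseline; timing: Fluo4 dye loading 45 min at room temperature, 110 s recording; controls: assay buffer as low control, maximal DAMGO as high control; read-out: integrated baseline-normalised fluorescence ratio, converted to per-well B score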
TRPC6 act: mouse TRPC6 channel activators, primary screen, cell-based, HEK293, membrane potential dye; AID 2550, 2010; HEK293-TRPC6 membrane potential dye fluorescence; stronger effect = higher value; B-score at 10 µM; hit rate 0.13% among 310,000; Short transient receptor potential channel 6 (Mus musculus), Q61143;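 active = B-score of the integrated fluorescence ratio above library mean plus 3 SD, and starting fluorescence ratio within library mean plus 5 SD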;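 note: higher score means more depolarization so channel activation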
TRPC4 PAM: positive allosteric modulators of TRPC4, primary screen, cell-based, mouse TRPC4beta, HEK293 mu-opioid, Fluo-4 calcium. Short transient receptor potential channel 4 (Mus musculus), Q9QUQ5. DAMGO EC20, Fluo-4 Ca2+ flux; stronger effect = higher value. B-score at 10 µM. hit rate 0.42% among 310,000;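 active = B-score of calcium response area above 5 SD of library B-scores, with initial fluorescence ratio within 5 SD of library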;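 note: B-score of integrated fluorescence ratio over time as area under calcium response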
* = called active by the depositor; i = inactive; . = not tested or not shown. Rows were chosen to be rich in hits. Some 2.3% of all compounds tested hit in one or more screens of this group.

SMILES	TRPC6 inhibitor	TRPC4 block	TRPC4 agonist	TRPC6 act	TRPC4 PAM
COc1ccccc1CC(Cc1nc2ccccc2[nH]1)c1nc2ccccc2[nH]1 (centres undefined)	i	-6*	i	i	i
Cc1ccc2[nH]c3c(c2c1)CNCC3	i	i	i	i	i
CC1(c2ccc(OC(F)F)cc2)NC(=O)N(CC(=O)Nc2cccnc2Cl)C1=O (centres undefined)	i	i	62*	i	i
Cc1cccn2c(=O)c(/C=N/O)c(N3CCCC3)nc12	i	-8*	i	i	i
Cc1ccc(S(=O)(=O)N(C)C)cc1NS(=O)(=O)c1ccc(Cl)s1	i	i	i	i	i
CN(C(=O)COC(=O)c1sc2ccccc2c1Cl)C1CCCCC1	i	i	i	i	29*
CCOc1ccc([N+](=O)[O-])cc1CNC1CCCCCCC1	-5.9*	i	i	i	i
Cc1cccn2c(=O)c3cc(C(=O)NCCc4ccccc4)c(=N)n(Cc4ccco4)c3nc12	i	i	i	i	i
Cc1onc(-c2c(F)cccc2Cl)c1C(=O)Nc1c(C)n(C)n(-c2ccccc2)c1=O	i	i	i	i	i
O=[N+]([O-])c1cc(CSC2=NCCN2)ccc1O	i	i	i	i	i
c1ccc2c3c([nH]c2c1)CCNC3	i	i	i	i	24*
CCCCN(CC)CCNC(=O)c1cc2c(C)nc3ccccc3c2o1	i	i	138*	i	i
CCN(CC)CCOc1ccc(Br)cc1	i	i	i	i	11*
Cc1ccc(-c2n[nH]c(=S)n2-c2ccccc2)cc1	i	i	i	i	i
O=C(NCc1cccs1)C1CC(c2ccccc2O)=NO1 (centres undefined)	i	i	i	i	i
COc1cc(OC)c(OC)cc1CN(C)CCc1ccccn1	i	i	64*	i	i
Cc1ccc(-c2n[nH]c(=O)c3ccccc23)cc1S(=O)(=O)Nc1ccccc1	i	i	i	i	12*
COc1ccc(-n2c(C)c(C)c3c(NCCCO)ncnc32)cc1	i	i	i	i	i
O=C(Nc1cc(F)ccc1F)c1ccc(-n2cncn2)c([N+](=O)[O-])c1	i	i	i	i	i
CCCCn1c(NCc2ccc(N(C)C)cc2)nc2ccccc21	i	-6*	i	i	i
CC1(c2ccc([N+](=O)[O-])cc2)Nc2ccccc2S1 (centres undefined)	i	i	i	i	i
O=C(N[C@H](C(=O)O)c1ccccc1)C1CCC(Cn2nnc3ccccc3c2=O)CC1 (some centres undefined)	i	i	i	i	i
CC1OC(OC2C(OC3C(O[C@H]4CC[C@]5(C)C6C=C[C@]78OC[C@@]9(CC[C@@H](C)[C@H](C)C97)[C@H](O)C[C@@]8(C)[C@]6(C)CC[C@H]5C4(C)C)OC(C)C(O)C3O)OC(CO)C(O)C2O)C(O)C(O)C1O (some centres undefined)	-5.1*	i	376*	i	17*
CC(C)CC(NS(=O)(=O)OCC(Cl)(Cl)Cl)c1ccccc1 (centres undefined)	i	.	i	i	i
Cc1ccccc1Nc1c(-c2cccnc2)nc2ccc(Br)cn12	i	i	i	i	i
SMILES	TRPC6 inhibitor	TRPC4 block	TRPC4 agonist	TRPC6 act	TRPC4 PAM
CC(C)(C)c1ccc(C(=O)NC(=S)NNC(=O)COc2ccccc2)cc1	i	-6*	72*	i	i
CCN1C(=O)/C(=C/N2CCc3ccccc32)SC1=S	i	i	i	i	i
C(=N\N(Cc1ccccc1)c1ccccc1)/c1cccnc1	i	-6*	i	i	i
COCCNC(=O)c1cc(-c2ccc(-c3ccccc3)cc2)nc2ccccc12	i	i	i	i	i
CCCCCCN1C=CC(=C2C(=O)c3ccccc3C2=O)C=C1	i	i	i	i	i
CCOC(=O)C1(Cc2cccc(F)c2)CCN(Cc2cnc(C)s2)CC1	i	i	66*	i	i
Cc1ccc2nc(Cl)c3cc(C(=O)N(CCN(C)C)Cc4ccco4)sc3c2c1	i	i	54*	i	i
Cc1ccc2nc3c(cc(C(=O)NC4CCCC4)c(=N)n3CCCn3ccnc3)c(=O)n2c1	-5.5*	i	i	i	i
Nc1c2c(nc3ccccc13)CCCC2	-5.3*	i	i	i	i
CN(C)CCn1c(N)nc2ccccc21	i	i	i	i	13*
O=C(NCCCN1CCCC1=O)c1cccc(S(=O)(=O)N2CCN(c3ccccc3)CC2)c1	i	i	i	i	i
CCN(CC)CCN(Cc1cc2ccc(C)cc2[nH]c1=O)C(=S)Nc1ccccc1C(=O)OC	i	-6*	i	i	i
Cc1c(C(=O)c2ccc(Cl)cc2[N+](=O)[O-])c2ccccn2c1CCC#N	i	i	i	i	14*
Cc1cc(C)c2nc(N3CCC(C(=O)NCc4ccccn4)CC3)sc2c1	i	i	i	i	i
O=C(O)C(Cc1c[nH]c2ccccc12)N1C(=O)c2ccccc2C1=O (centres undefined)	i	i	i	i	i
O=c1[nH]c(=O)n(-c2cc(Br)c(O)c(Br)c2)cc1Br	i	i	i	i	i
Cc1ccc(C)c(S(=O)(=O)N2CCN(C(=O)CCc3nc4ccccc4c(=O)[nH]3)CC2)c1	i	i	194*	i	i
CC1CCCCN1S(=O)(=O)c1ccc(C(=O)N(CCCN(C)C)c2nc3ccc(Br)cc3s2)cc1 (centres undefined)	i	i	143*	i	i
CCCNC(=O)CN1C(=O)NC(CCSC)C1=O (centres undefined)	i	i	i	i	i
CC1=NN(C(=O)COc2ccc(C)c(C)c2)C(O)(c2ccc(Cl)cc2)C1 (centres undefined)	i	i	i	i	22*
COc1ccc(C(OCC(O)CN2CCC(O)CC2)c2ccc(OC)cc2)cc1 (centres undefined)	i	i	i	i	i
CCCN(CCC)CCCOC(=O)c1ccc(Cl)cc1Cl	i	i	i	i	i

Source: PubChem BioAssay (Johns Hopkins Ion Channel Center)
